# Reference: ChEMBL document CHEMBL1667760, “Synthesis and biological evaluation of 3,5-diaryl isoxazoline/isoxazole linked 2,3-dihydroquinazolinone hybrids as anticancer agents” (2011)
# Active and inactive are the calls of the source. No cut-off for these calls is given here.
# Legend:
# [1] = test system: K562; experiment: Cytotoxicity against human K562 cells after 48 hrs by sulforhodamine B assay; format: functional; settings: K562, 48 h
# Procedure, shortened: (§1)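 Run by the NCI 60-cell-line screen. A one-dose pre-test was done first, followed by the main test over a 5-log dose range (10^-4 to 10^-8 M). Results are reported as log molar GI50 (50% net growth inhibition), TGI (total growth inhibition) and LC50 (50% net cell death), with mean-graph midpoints across all lines.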
# [2] = test system: MOLT-4; experiment: Cytotoxicity against human MOLT4 cells after 48 hrs by sulforhodamine B assay; format: functional; settings: MOLT-4, 48 h; procedure, shortened: as §1
# [3] = test system: A549; experiment: Cytotoxicity against human A549 cells after 48 hrs by sulforhodamine B assay; format: functional; settings: A549, 48 h
# Procedure, shortened: (§2)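 Cells were grown in RPMI 1640 with 10% FBS and 2 mM L-glutamine, plated at densities set by doubling time, and pre-incubated 24 h at 37 °C, 5% CO2. Drugs were tested at 0.1, 1, 10 and 100 µM in triplicate wells for 48 h continuous exposure. Cells were fixed with 10% TCA (final) and stained with 0.4% SRB. A540 was read against a 690 nm reference, and percent growth was calculated relative to control. Experiments were repeated three times.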
# [4] = test system: NCI-H23; experiment: Cytotoxicity against human NCI-H23 cells after 48 hrs by sulforhodamine B assay; format: functional; settings: NCI-H23, 48 h; procedure, shortened: as §1
# [5] = test system: COLO 205; experiment: Cytotoxicity against human COLO205 cells after 48 hrs by sulforhodamine B assay; format: functional; settings: COLO 205, 48 h; procedure, shortened: as §1
# [6] = test system: DU-145; experiment: Cytotoxicity against human DU145 cells after 48 hrs by sulforhodamine B assay; format: functional; settings: DU-145, 48 h; procedure, shortened: as §1
# [7] = test system: SF-268; experiment: Cytotoxicity against human SF268 cells after 48 hrs by sulforhodamine B assay; format: functional; settings: SF-268, 48 h; procedure, shortened: as §1
# [8] = test system: SF-295; experiment: Cytotoxicity against human SF295 cells after 48 hrs by sulforhodamine B assay; format: functional; settings: SF-295, 48 h; procedure, shortened: as §1
# [9] = test system: U-251; experiment: Cytotoxicity against human U251 cells after 48 hrs by sulforhodamine B assay; format: functional; settings: U-251, 48 h
# Procedure, shortened: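 NCI 60-cell-line panel screen of human tumor lines: a one-dose pre-test, then the main test over a 5-log range (10^-4–10^-8 M). GI50, TGI and LC50 are reported as log molar concentrations for 50% net growth inhibition, total growth inhibition and 50% net cell death. Mean graph midpoints are also calculated.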
# [10] = test system: LOX IMVI; experiment: Cytotoxicity against human LOXIMVI cells after 48 hrs by sulforhodamine B assay; format: functional; procedure, shortened: as §1
# [11] = test system: SK-MEL-28; experiment: Cytotoxicity against human SK-MEL-28 cells after 48 hrs by sulforhodamine B assay; format: functional; settings: SK-MEL-28, 48 h; procedure, shortened: as §1
# [12] = test system: OVCAR-4; experiment: Cytotoxicity against human OVCAR4 cells after 48 hrs by sulforhodamine B assay; format: functional; settings: OVCAR-4, 48 h; procedure, shortened: as §1
# [13] = test system: MCF7; experiment: Cytotoxicity against human MCF7 cells after 48 hrs by sulforhodamine B assay; format: functional; settings: MCF7, 48 h; procedure, shortened: as §2
# [14] = test system: MCF7; experiment: Cell cycle arrest in human MCF7 cells assessed as accumulation at S phase at 5 uM after 24 hrs using propidium iodide staining by flow cytometry relative to control; format: functional
# Procedure, shortened: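 MCF-7 cells were seeded at 5×10^5 per 60 mm dish and grown 24 h. They were then exposed to 5 uM compound for a further 24 h, with untreated control cells alongside. Cells were trypsinised, fixed in ice-cold 70% ethanol (4 °C, 30 min), treated with 1 mg/ml RNase A (37 °C, 30 min) and stained with propidium iodide/citrate/Triton solution. DNA content was read by flow cytometry on 20,000 events.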
# [15] = test system: MCF7; experiment: Induction of apoptosis in human MCF7 cells assessed as nuclear fragmentation at 5 uM after 48 hrs by DAPI staining; format: functional, cell-based
# Procedure, shortened: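 MCF-7 cells grown on glass coverslips and incubated 48 h with or without compound. Fixed in 3% paraformaldehyde/0.02% glutaraldehyde in PBS, stained with DAPI, and nuclear morphology examined by fluorescence microscopy.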
# [16] = test system: MCF7; experiment: Reduction of cyclin B expression in human MCF7 cells at 5 uM after 24 hrs by Western blotting; format: functional, cell-based
# Procedure, shortened: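 MCF-7 cells, kept in DMEM with 10% fetal calf serum at 37 °C under 5% CO2, treated 24 h. Lysis in ice-cold RIPA with protease inhibitors; Bradford quantitation; 30 µg protein per lane on 12% SDS-PAGE, then PVDF. Primary antibodies (1:500) at 4 °C overnight; HRP secondary (1:2000); chemiluminescence detection; β-actin loading control.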
# [17] = read-out: pLC50 (the source's name) (converted)
structure (smiles),measurement,setting,value
COc1cc(C2NC(=O)c3ccccc3N2)ccc1OCCCCCOc1c(OC)cc(C2=NOC(c3cc(OC)c(OC)c(OC)c3)C2)cc1OC (configuration not stated),GI50,[1],0.501 µM
same,CC50,[1]; [17],> 100 µM
same,TGI,[1]; read-out: pTGI,> 100 µM
same,GI50,[2],0.479 µM
same,CC50,[2]; [17],> 100 µM
same,TGI,[2]; read-out: pTGI,> 100 µM
same,LC50,[3],> 100 µM
same,GI50,[3]; read-out: pGI50 (converted),0.324 µM
same,TGI,[3]; read-out: pTGI,> 100 µM
same,GI50,[4],0.603 µM
same,CC50,[4]; [17],> 100 µM
same,TGI,[4]; read-out: pTGI,> 100 µM
same,GI50,[5],34.7 µM
same,CC50,[5]; [17],> 100 µM
same,TGI,[5]; read-out: pTGI,> 100 µM
same,GI50,[6],22.4 µM
same,CC50,[6]; [17],> 100 µM
same,TGI,[6]; read-out: pTGI,> 100 µM
same,GI50,[7],21.4 µM
same,CC50,[7]; [17],> 100 µM
same,TGI,[7]; read-out: pTGI,> 100 µM
same,GI50,[8],0.398 µM
same,CC50,[8]; [17],> 100 µM
same,TGI,[8]; read-out: pTGI,> 100 µM
same,GI50,[9],15.1 µM
same,CC50,[9]; [17],> 100 µM
same,TGI,[9]; read-out: pTGI,> 100 µM
same,GI50,[10],14.1 µM
same,CC50,[10]; [17],> 100 µM
same,TGI,[10]; read-out: pTGI,> 100 µM
same,GI50,[11],5.25 µM
same,CC50,[11]; [17],> 100 µM
same,TGI,[11]; read-out: pTGI,> 100 µM
same,GI50,[12],0.355 µM
same,CC50,[12]; [17],> 100 µM
same,TGI,[12]; read-out: pTGI,> 100 µM
same,GI50,[13],0.282 µM
same,CC50,[13]; [17],> 100 µM
same,TGI,[13]; read-out: pTGI,> 100 µM
same,Activity,[14],22.38%
same,inhibition,[15],Active
same,Activity,[16],Active
